In ChEMBL document CHEMBL1139437, “Design, synthesis, and preliminary pharmacological evaluation of 4-aminopiperidine derivatives as N-type calcium channel blockers active on pain and neuropathic pain” (J Med Chem, 2004):

Experiments:
Mus musculus [1] = assay: Analgesic activity was evaluated in mouse hotplate test; expressed as licking latency after 15 min of treatment at a dose of 40 ug intracerebroventricularly; assay type: functional
In short: (§1)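 Male Swiss albino mice (23-30 g); icv injection of 5 μL (saline or H2O/DMSO 2:1) under brief anaesthesia. Paw-licking latency (s) on hot plate read before injection and every 15 min up to 60 min. Mice with pretest latency below 12 or over 18 s excluded; cutoff 45 s. Statistics against saline- or vehicle-treated controls.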

Mus musculus [2] = assay: Analgesic activity was evaluated in mouse hotplate test; expressed as licking latency after 30 min of treatment at a dose of 40 ug intracerebroventricularly; assay type: functional; in short: as §1
Mus musculus [3] = species: Mus musculus; assay: Percentage analgesic efficacy when compared to morphine; assay type: functional; design: concentration or dose not given beside the values
In short: (§2)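 Male Swiss albino mice, hot-plate test, paw-licking latency; pretest 12–18 s required, cutoff 45 s. Icv injection of 5 μL under brief anaesthesia, in saline or H2O/DMSO 2:1, at maximal soluble dose. Latency read before and every 15 min after dosing. Efficacy = (peak latency − pretest) as % of the same value for morphine 10 μg/mouse icv; non-significant effects scored 0.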

Mus musculus [4] = assay: Analgesic activity was evaluated in mouse hotplate test; expressed as licking latency after 45 min of treatment at a dose of 40 ug intracerebroventricularly; assay type: functional; in short: as §1
Rattus norvegicus [5] = assay: Antihyperalgesic activity was evaluated in rat (dx) paw pressure test after 30 min at a dose of 40 ug intracerebroventricularly
Rattus norvegicus [6] = assay: Antihyperalgesic activity was evaluated in rat (dx) paw pressure test after 45 min at a dose of 40 ug intracerebroventricularly
Rattus norvegicus [7] = assay: Antihyperalgesic activity was evaluated in rat (dx) paw pressure test after 60 min at a dose of 40 ug intracerebroventricularly
Rattus norvegicus [8] = assay: Antihyperalgesic activity was evaluated in rat (sn) paw pressure test after 30 min at a dose of 40 ug intracerebroventricularly
Rattus norvegicus [9] = assay: Antihyperalgesic activity was evaluated in rat (sn) paw pressure test after 45 min at a dose of 40 ug intracerebroventricularly
Rattus norvegicus [10] = assay: Antihyperalgesic activity was evaluated in rat (sn) paw pressure test after 60 min at a dose of 40 ug intracerebroventricularly
[11] = molecular target: Voltage-dependent N-type calcium channel subunit alpha-1B (Rattus norvegicus) (UniProt Q02294); assay: In vitro antagonism of N-type calcium channels expressed in PC12 cells was determined as the increase in intracellular calcium influx
Mus musculus [12] = assay: Percentage analgesic efficacy when compared to morphine at 10 ug intracerebroventricularly; assay type: functional; in short: as §2
Mus musculus [13] = assay: Percentage analgesic efficacy when compared to morphine at 50 ug intracerebroventricularly; assay type: functional; in short: as §2
Mus musculus [14] = assay: (§3) Analgesic activity was evaluated in mouse hotplate test; expressed as licking latency after 30 min of treatment at a dose of 10 ug intracerebroventricularly; assay type: functional; in short: as §1
Mus musculus [15] = assay: Analgesic activity was evaluated in mouse hotplate test; expressed as licking latency after 30 min of treatment at a dose of 25 ug intracerebroventricularly; assay type: functional; in short: as §1
Mus musculus [16] = assay: Analgesic activity was evaluated in mouse hotplate test; expressed as licking latency after 15 min of treatment at a dose of 25 ug intracerebroventricularly; assay type: functional; in short: as §1
Mus musculus [17] = assay: (§4) Analgesic activity was evaluated in mouse hotplate test; expressed as licking latency after 45 min of treatment at a dose of 10 ug intracerebroventricularly; assay type: functional; in short: as §1
Mus musculus [18] = assay: Analgesic activity was evaluated in mouse hotplate test; expressed as licking latency after 45 min of treatment at a dose of 25 ug intracerebroventricularly; assay type: functional; in short: as §1
Mus musculus [19] = assay: Analgesic activity was evaluated in mouse hotplate test; expressed as licking latency before treatment at a dose of 10 ug intracerebroventricularly; assay type: functional; in short: as §1
Mus musculus [20] = assay: Analgesic activity was evaluated in mouse hotplate test; expressed as licking latency before treatment at a dose of 25 ug intracerebroventricularly; assay type: functional; in short: as §1
Mus musculus [21] = assay: Analgesic activity was evaluated in mouse hotplate test; expressed as licking latency after 15 min of treatment at a dose of 50 ug intracerebroventricularly; assay type: functional; in short: as §1
Mus musculus [22] = assay: (§5) Analgesic activity was evaluated in mouse hotplate test; expressed as licking latency after 15 min of treatment at a dose of 10 ug intracerebroventricularly; assay type: functional; in short: as §1
Mus musculus [23] = assay: Analgesic activity was evaluated in mouse hotplate test; expressed as licking latency after 30 min of treatment at a dose of 50 ug intracerebroventricularly; assay type: functional; in short: as §1
Mus musculus [24] = assay: Analgesic activity was evaluated in mouse hotplate test; expressed as licking latency after 45 min of treatment at a dose of 50 ug intracerebroventricularly; assay type: functional; in short: as §1
Rattus norvegicus [25] = assay: Antihyperalgesic activity was evaluated in rat (dx) paw pressure test after 30 min at a dose of 50 ug intracerebroventricularly
Rattus norvegicus [26] = assay: Antihyperalgesic activity was evaluated in rat (dx) paw pressure test after 45 min at a dose of 50 ug intracerebroventricularly
Rattus norvegicus [27] = assay: Antihyperalgesic activity was evaluated in rat (dx) paw pressure test after 60 min at a dose of 50 ug intracerebroventricularly
Rattus norvegicus [28] = assay: Antihyperalgesic activity was evaluated in rat (sn) paw pressure test after 30 min at a dose of 50 ug intracerebroventricularly
Rattus norvegicus [29] = assay: Antihyperalgesic activity was evaluated in rat (sn) paw pressure test after 45 min at a dose of 50 ug intracerebroventricularly
Rattus norvegicus [30] = assay: Antihyperalgesic activity was evaluated in rat (sn) paw pressure test after 60 min at a dose of 50 ug intracerebroventricularly
[31] = molecular target: Voltage-dependent N-type calcium channel subunit alpha-1B (Rattus norvegicus) (UniProt Q02294); assay: In vitro antagonism of N-type calcium channels expressed in PC12 cells was determined as the increase in intracellular calcium influx in the presence of 10 uM nifedipine
Mus musculus [32] = assay: as §5; assay type: functional; remark: listed apart in the source
In short: (§6)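 Male Swiss albino mice (23-30 g); icv injection under brief anaesthesia, 5 μL into the lateral ventricle, in saline or H2O/DMSO (2:1). Hot plate: latency to licking of fore or hind paws timed with a stopwatch before injection and every 15 min up to 60 min. Pretest scores below 12 or over 18 s rejected; cutoff 45 s.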

Mus musculus [33] = assay: as §3; assay type: functional; in short: as §6; remark: listed apart in the source
Mus musculus [34] = assay: as §4; assay type: functional; in short: as §6; remark: listed apart in the source

Voltage-dependent N-type calcium channel subunit alpha-1B (Rattus norvegicus), sequence (Q02294 whole entry, looked up): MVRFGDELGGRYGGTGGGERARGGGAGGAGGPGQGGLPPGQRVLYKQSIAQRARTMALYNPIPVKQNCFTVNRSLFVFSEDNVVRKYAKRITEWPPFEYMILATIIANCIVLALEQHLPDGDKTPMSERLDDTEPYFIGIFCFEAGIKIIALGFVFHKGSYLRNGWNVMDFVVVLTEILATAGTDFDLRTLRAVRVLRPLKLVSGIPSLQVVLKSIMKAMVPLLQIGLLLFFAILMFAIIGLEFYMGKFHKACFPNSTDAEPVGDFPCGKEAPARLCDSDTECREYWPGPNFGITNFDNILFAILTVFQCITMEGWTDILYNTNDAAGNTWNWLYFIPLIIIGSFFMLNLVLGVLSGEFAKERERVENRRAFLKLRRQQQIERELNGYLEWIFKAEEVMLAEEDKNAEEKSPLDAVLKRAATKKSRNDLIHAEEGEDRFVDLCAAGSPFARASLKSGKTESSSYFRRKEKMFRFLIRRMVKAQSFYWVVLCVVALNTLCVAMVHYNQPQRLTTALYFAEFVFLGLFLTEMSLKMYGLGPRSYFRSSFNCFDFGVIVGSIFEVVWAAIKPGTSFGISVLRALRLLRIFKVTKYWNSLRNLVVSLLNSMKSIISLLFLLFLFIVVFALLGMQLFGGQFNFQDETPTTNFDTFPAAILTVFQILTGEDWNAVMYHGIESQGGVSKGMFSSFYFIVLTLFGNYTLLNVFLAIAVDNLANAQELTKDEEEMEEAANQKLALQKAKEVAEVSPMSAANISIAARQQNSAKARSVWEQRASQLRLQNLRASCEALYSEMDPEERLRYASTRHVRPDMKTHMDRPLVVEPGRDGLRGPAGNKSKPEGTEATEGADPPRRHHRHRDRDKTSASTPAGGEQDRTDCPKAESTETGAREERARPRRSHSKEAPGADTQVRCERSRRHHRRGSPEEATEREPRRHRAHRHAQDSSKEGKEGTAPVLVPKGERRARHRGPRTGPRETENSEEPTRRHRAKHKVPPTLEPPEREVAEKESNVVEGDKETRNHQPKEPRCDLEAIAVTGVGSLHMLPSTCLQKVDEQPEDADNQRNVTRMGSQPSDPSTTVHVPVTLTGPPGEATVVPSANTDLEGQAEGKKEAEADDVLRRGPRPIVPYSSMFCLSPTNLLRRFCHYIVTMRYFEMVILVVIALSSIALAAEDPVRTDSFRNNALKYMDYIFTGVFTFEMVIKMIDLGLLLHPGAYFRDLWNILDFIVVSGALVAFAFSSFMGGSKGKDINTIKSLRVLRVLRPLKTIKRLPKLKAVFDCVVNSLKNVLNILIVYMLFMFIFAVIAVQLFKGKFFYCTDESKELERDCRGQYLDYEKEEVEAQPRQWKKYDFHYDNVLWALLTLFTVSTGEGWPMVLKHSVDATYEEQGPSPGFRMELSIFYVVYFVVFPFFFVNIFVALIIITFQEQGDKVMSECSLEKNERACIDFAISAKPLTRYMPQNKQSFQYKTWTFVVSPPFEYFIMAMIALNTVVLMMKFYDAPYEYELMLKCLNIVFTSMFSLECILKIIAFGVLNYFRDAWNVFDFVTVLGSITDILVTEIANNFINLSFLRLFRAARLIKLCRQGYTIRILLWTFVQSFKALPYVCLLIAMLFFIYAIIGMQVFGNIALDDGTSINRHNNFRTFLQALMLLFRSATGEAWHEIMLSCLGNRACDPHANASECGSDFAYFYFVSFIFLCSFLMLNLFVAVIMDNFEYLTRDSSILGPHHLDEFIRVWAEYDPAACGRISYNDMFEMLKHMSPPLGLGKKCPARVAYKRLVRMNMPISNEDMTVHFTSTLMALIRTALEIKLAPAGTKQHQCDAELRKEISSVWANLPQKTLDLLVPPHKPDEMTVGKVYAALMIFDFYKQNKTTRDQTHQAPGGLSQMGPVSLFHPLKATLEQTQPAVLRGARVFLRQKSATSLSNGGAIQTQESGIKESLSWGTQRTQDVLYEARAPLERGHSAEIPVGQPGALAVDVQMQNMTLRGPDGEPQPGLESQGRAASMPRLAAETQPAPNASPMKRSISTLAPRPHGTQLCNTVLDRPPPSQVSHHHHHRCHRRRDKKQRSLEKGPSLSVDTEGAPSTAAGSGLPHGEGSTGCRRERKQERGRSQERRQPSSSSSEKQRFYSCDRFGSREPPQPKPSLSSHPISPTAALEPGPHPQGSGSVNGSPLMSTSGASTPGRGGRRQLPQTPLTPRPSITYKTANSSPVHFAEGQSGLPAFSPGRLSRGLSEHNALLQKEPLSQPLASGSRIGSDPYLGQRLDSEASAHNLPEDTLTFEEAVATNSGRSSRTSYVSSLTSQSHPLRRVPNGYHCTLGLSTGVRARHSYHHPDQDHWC

**Q.** CNC(CC(C)C)C(=O)NC1CCN(C(=O)CCC(c2ccc(F)cc2)c2ccc(F)cc2)CC1.Cl (centres undefined) was tested. Which Latency (Mus musculus [1]) did it give?
**A.** 21.5 s

**Q.** And the Latency (Mus musculus [2])?
**A.** 20.7 s

**Q.** What about the Efficacy (Mus musculus [3]) of the same compound?
**A.** 56%

**Q.** And the Latency (Mus musculus [4])?
**A.** 15.5 s

**Q.** What about the Activity (Rattus norvegicus [5]) of the same compound?
**A.** 28.1 g

**Q.** What about the Activity (Rattus norvegicus [6]) of the same compound?
**A.** 33.4 g

**Q.** And the Activity (Rattus norvegicus [7])?
**A.** 30.1 g

**Q.** And the Activity (Rattus norvegicus [8])?
**A.** 55.7 g

**Q.** What about the Activity (Rattus norvegicus [9]) of the same compound?
**A.** 61.3 g

**Q.** And the Activity (Rattus norvegicus [10])?
**A.** 66.4 g

**Q.** What about the IC50 [11] of the same compound?
**A.** 3 µM

**Q.** Which results are given for Cl.NC1CCN(C(=O)CCC(c2ccc(F)cc2)c2ccc(F)cc2)CC1?
**A.** Efficacy (Mus musculus [12]): 0%; Efficacy (Mus musculus [13]): 147%; Activity (Mus musculus [14]): 16.1 s; Activity (Mus musculus [15]): 23.9 s; Activity (Mus musculus [16]): 24.6 s; Activity (Mus musculus [17]): 16.4 s; Activity (Mus musculus [18]): 20.5 s; Activity (Mus musculus [19]): 14.3 s; Activity (Mus musculus [20]): 13.9 s; Activity (Mus musculus [21]): 34.1 s; Activity (Mus musculus [22]): 15.7 s; Activity (Mus musculus [23]): 31.7 s; Activity (Mus musculus [24]): 29.5 s; Activity (Rattus norvegicus [25]): 55.1 g; Activity (Rattus norvegicus [26]): 54.8 g; Activity (Rattus norvegicus [27]): 59.3 g; Activity (Rattus norvegicus [28]): 62.3 g; Activity (Rattus norvegicus [29]): 55.6 g; Activity (Rattus norvegicus [30]): 54.7 g; IC50 [31]: 2.4 µM

**Q.** For CN1CC[C@]23c4c5ccc(O)c4O[C@H]2[C@@H](O)C=C[C@H]3[C@H]1C5 [MORPHINE], which Latency (Mus musculus [32]) is on record?
**A.** 28.6 s

**Q.** What about the Latency (Mus musculus [33]) of the same compound?
**A.** 27.7 s

**Q.** And the Latency (Mus musculus [34])?
**A.** 22.4 s
